Compound activity: PubChem BioAssay, several laboratories
A selection: hits, their analogues and other compounds. The true share with any hit is near 2.6%.
GRK2 inh: human GRK2 inhibition via aptamer displacement | P25098 | bead flow cytometry, FAM-aptamer displacement from GRK2 | 330,000 compounds, 0.59% hits | inhibition of aptamer binding, % at 10 µM;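 active means inhibition of aptamer binding above 40%, roughly 3 SD of noise, on plates passing a quality check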;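 further: median bead fluorescence of bound FAM aptamer so fluorescent compounds give negative values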
Target sequence (P25098 whole entry, looked up): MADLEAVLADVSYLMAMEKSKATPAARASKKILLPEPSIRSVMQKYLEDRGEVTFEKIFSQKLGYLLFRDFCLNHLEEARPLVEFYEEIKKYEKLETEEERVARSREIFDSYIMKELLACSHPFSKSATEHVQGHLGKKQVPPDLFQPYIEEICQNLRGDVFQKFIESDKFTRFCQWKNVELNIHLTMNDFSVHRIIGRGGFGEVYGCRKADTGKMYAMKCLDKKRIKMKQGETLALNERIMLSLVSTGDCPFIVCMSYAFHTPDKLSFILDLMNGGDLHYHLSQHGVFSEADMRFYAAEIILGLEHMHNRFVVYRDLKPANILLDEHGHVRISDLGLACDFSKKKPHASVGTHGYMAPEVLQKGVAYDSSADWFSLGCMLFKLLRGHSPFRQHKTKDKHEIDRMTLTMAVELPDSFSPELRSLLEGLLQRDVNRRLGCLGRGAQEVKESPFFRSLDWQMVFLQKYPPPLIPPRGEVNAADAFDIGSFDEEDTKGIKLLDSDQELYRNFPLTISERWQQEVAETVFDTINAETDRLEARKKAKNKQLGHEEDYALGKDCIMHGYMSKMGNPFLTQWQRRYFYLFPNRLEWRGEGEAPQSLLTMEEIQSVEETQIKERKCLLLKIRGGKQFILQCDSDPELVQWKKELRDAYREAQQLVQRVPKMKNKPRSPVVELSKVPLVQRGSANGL
T cell HTS: T cell immune modulation candidate. 2C CD8+ T cell-vesicle binding, flow cytometry; stronger effect = lower value. response (vesicle binding), % at 7 µM. 330,000 compounds, 0.068% hits. AID 2052;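 active means response, share of CD8 T cells binding vesicles, and their 90th percentile fluorescence all below set limits, cut at about 80% in these data, passing the limit was not always enough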;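 further: values below 100% mean blocked vesicle binding to the CD8+ T cells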
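Assay system: 2C TCR transgenic mouse naive CD8+ T cells, MACS-purified | Read-out: CD8+ gate FL2 mean fluorescence as % of same-row positive control | Signal: High-throughput flow cytometry with anti-B7-1 and anti-CD8 staining | Timing: Binding step 1.5 h, 37 °C, antibody labelling 20 min, ice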
SKN-1 block: C. elegans SKN-1 inhibition. C. elegans VP596 Pgst-4::GFP/RFP ratio, acrylamide-induced, 24 h. inhibition, % at 21.8 µM. 360,000 compounds, 0.49% hits. AID 624304;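 active means interference check ratio from 0.5 to 1.5 plus GFP to RFP signal ratio inhibition reaching or exceeding a fixed threshold, cut at about 30% in these data, passing the limit was not always enough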
Rce1 inh: inhibitors of yeast Ras-converting enzyme; yeast membranes, quenched prenylated peptide cleavage fluorescence; calls only; 290,000 compounds, 0.27% hits; AID 2563;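 active means fall in fluorescence gain of 50% or more versus controls, with final raw signal at or below 3038400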;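 further: plate controls were neutral control wells for no effect and wells lacking membranes for full effect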
Rin1 Abl inh: inhibitors of human Rin1-Abl protein interaction. P00519+Q13671. TR-FRET Rin1/Abl binding, biochemical. inhibition, % at 7.35 µM. 360,000 compounds, 0.4% hits. AID 588664; in the data active means inhibition above about 5%, passing the limit was not always enough
Myeloid diff 2: promotes myeloid progenitor differentiation | ER-HoxA9 myeloid progenitors, lysozyme-GFP differentiation, flow cytometry | calls only at 10 µM | 360,000 compounds, 1% hits;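 active means normalized GFP-positive differentiation at or above the plate's own cutoff, the solvent-only control mean plus 3 SD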;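 further: cells exposed to compound for four days before flow analysis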
Rin1 Abl conf: confirmation of inhibitors of human Rin1-Abl interaction | shares compounds with Rin1 Abl inh | TR-FRET Rin1-Abl binding, purified proteins | inhibition, % at 7.35 µM | 1,300 compounds, 49% hits | AID 602124
GFP quench: counter-screen for Rin1-Abl inhibitors: GFP fluorescence quenchers; 1,300 compounds, 8.5% hits; inhibition, % at 6.75 µM; shares compounds with Rin1 Abl inh; inhibitors/quenchers counterscreen;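 further: ABL1-eGFP fusion protein alone without its partner RIN1-SBP; 0% = protein with vehicle and 100% = wells lacking protein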
GFP quench DR: GFP fluorescence interference dose response; 230 tested, under 10 active; AID 602182; shares compounds with Rin1 Abl inh; GFP fluorescence interference/quenching counterscreen; IC50, µM; call rule not given here;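 further: ABL1-eGFP fusion protein alone without its RIN1 binding partner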
Active calls of the source: *. Unless noted, no stated cut-off is given here; in the data, active means inhibition above about 6.5%; inactive means the rest.

What do the screens show for `CCCCn1c(SCC(=O)c2ccc(O)cc2O)nc2cc(S(N)(=O)=O)ccc21`?
GRK2 inh: 4; T cell HTS: 264; SKN-1 block: 3; Rce1 inh: inactive; Rin1 Abl inh: 2; Myeloid diff 2: inactive

How did O=c1cc(-c2ccc(O)c(O)c2)oc2cc(O)c([C@@H]3O[C@H](CO)[C@@H](O)[C@H](O)[C@H]3O)c(O)c12 do in these assays?
GRK2 inh: 1; T cell HTS: 418; SKN-1 block: 8; Rin1 Abl inh: 22*; Myeloid diff 2: inactive; Rin1 Abl conf: 28*; GFP quench: 10*

How did COc1ccc(S(=O)(=O)N(C)C[C@H]2Oc3ccc(NS(=O)(=O)c4ccc(F)cc4)cc3C(=O)N([C@H](C)CO)C[C@@H]2C)cc1 do in these assays?
GRK2 inh: 0; T cell HTS: 330; SKN-1 block: 2; Rin1 Abl inh: 4; Myeloid diff 2: inactive

What do the screens show for `CCOC(=O)CCCCCC(=O)Nc1ccc2c(c1)C(=O)N([C@H](C)CO)C[C@@H](C)[C@@H](CN(C)C(=O)CCC(F)(F)F)OCCCC[C@H](C)O2`?
SKN-1 block: -19; Rin1 Abl inh: 51*; Myeloid diff 2: inactive; Rin1 Abl conf: 55*; GFP quench: 0; GFP quench DR: >68

What do the screens show for `O=C(Nc1ccc(F)cc1)c1ccccc1F`?
GRK2 inh: 1; T cell HTS: 254; SKN-1 block: 22; Rce1 inh: inactive; Rin1 Abl inh: 1; Myeloid diff 2: inactive

Results for CC[C@]12c3[nH]c4ccc(Cl)cc4c3CCN1C(=O)[C@@H](CC(=O)NCC13CC4CC(CC(C4)C1)C3)C[C@@H]2C(=O)N1CCN(C(=O)c2ccco2)CC1 ?
GRK2 inh: 4; SKN-1 block: -5; Rin1 Abl inh: 21*; Myeloid diff 2: inactive; Rin1 Abl conf: 16*; GFP quench: -1

Results for CC(=O)Nc1ccc(NC(=O)c2cc(-c3cc(F)ccc3OCC3CCCO3)n[nH]2)cc1 (centres undefined) ?
SKN-1 block: -2; Rin1 Abl inh: -2; Myeloid diff 2: inactive

How did CC1(C)Cc2ccccc2C(C(Cc2ccccc2)C(N)=O)=N1 (centres undefined) do in these assays?
GRK2 inh: 2; T cell HTS: 504; SKN-1 block: 6; Rce1 inh: inactive; Rin1 Abl inh: -2; Myeloid diff 2: inactive

Results for Oc1ccc(/C=N/Nc2cccc(Cl)n2)c(O)c1 ?
GRK2 inh: 1; T cell HTS: 152; SKN-1 block: -11; Rce1 inh: inactive; Rin1 Abl inh: 8.1*; Myeloid diff 2: inactive; Rin1 Abl conf: 2; GFP quench: 1

Results for O=C(CC1C(=O)NCCN1Cc1c(F)cccc1Cl)NCCCOc1cccnc1 (centres undefined) ?
GRK2 inh: 0; T cell HTS: 322; SKN-1 block: 6; Rce1 inh: inactive; Rin1 Abl inh: 14*; Myeloid diff 2: inactive; Rin1 Abl conf: 12*; GFP quench: -1

How did CC1=C(C(=O)NC2CCCc3c2cnn3-c2cccc(C)c2C)OCCO1 (centres undefined) do in these assays?
GRK2 inh: 0; T cell HTS: 133; SKN-1 block: 0; Rce1 inh: inactive; Rin1 Abl inh: 1; Myeloid diff 2: inactive

How did CSc1cccc(NC(=S)NC(=O)c2cccnc2)c1 do in these assays?
GRK2 inh: 2; T cell HTS: 215; SKN-1 block: 13; Rce1 inh: inactive; Rin1 Abl inh: 2; Myeloid diff 2: inactive

Results for Cc1cccc(N2CCN(C(=O)Cc3ccc(-n4c(=O)[nH]c5ccsc5c4=O)cc3)CC2C)c1 (centres undefined) ?
GRK2 inh: 5; T cell HTS: 212; SKN-1 block: 6; Rce1 inh: inactive; Rin1 Abl inh: 1; Myeloid diff 2: inactive

What do the screens show for `O=C(O)CN1CCN(Cc2cccc(Cl)c2)C1=O`?
GRK2 inh: 4; T cell HTS: 322; SKN-1 block: -5; Rce1 inh: inactive; Rin1 Abl inh: 6; Myeloid diff 2: inactive

How did CCOC(=O)Cn1cnc(C)c1 do in these assays?
SKN-1 block: -1; Rin1 Abl inh: 2; Myeloid diff 2: inactive

What do the screens show for `COCCNc1ncnc2c1ncn2[C@H]1CN(Cc2ccc(-c3ccccc3)cc2)C[C@@H](CO)O1`?
SKN-1 block: 16; Rin1 Abl inh: 9.6*; Myeloid diff 2: inactive; Rin1 Abl conf: 11*; GFP quench: -1

Results for CN(CC(=O)Nc1ccccc1C(F)(F)F)C(=O)CSc1nnc(N)s1 ?
GRK2 inh: 4; T cell HTS: 308; SKN-1 block: 3; Rin1 Abl inh: 3; Myeloid diff 2: inactive

Results for CC12CC3OC3CC1CCC1C2CCC2(C)C1CCC21OCCO1 (centres undefined) ?
SKN-1 block: -2; Rin1 Abl inh: -3; Myeloid diff 2: inactive

What do the screens show for `CC(C)c1cc(C(=O)N2CCCC(Nc3ccc(F)cc3)C2)nc(N)n1` (centres undefined)?
GRK2 inh: 2; T cell HTS: 472; SKN-1 block: -4; Rce1 inh: inactive; Rin1 Abl inh: 3; Myeloid diff 2: inactive

Results for O=C(Nc1ccccc1N1CCN(C(=O)c2ccc(Cl)cc2)CC1)c1cccnc1 ?
GRK2 inh: 0; T cell HTS: 142; SKN-1 block: 14; Rce1 inh: inactive; Rin1 Abl inh: 17*; Myeloid diff 2: inactive; Rin1 Abl conf: 23*; GFP quench: 1; GFP quench DR: >68

How did CCN(CC)c1ccc2cc(C(=O)NNC(=O)c3ccc(S(=O)(=O)N4CCCCC4)cc3)c(=O)oc2c1 do in these assays?
GRK2 inh: 0; T cell HTS: 364; SKN-1 block: -2; Rce1 inh: inactive; Rin1 Abl inh: 4.7*; Myeloid diff 2: inactive; Rin1 Abl conf: -1; GFP quench: -1

How did O=C(NCCc1ccc(Cl)cc1)c1ccc(NC2=NC3CS(=O)(=O)CC3S2)cc1 (centres undefined) do in these assays?
GRK2 inh: 6; T cell HTS: 324; SKN-1 block: 6; Rce1 inh: inactive; Rin1 Abl inh: 7.4*; Myeloid diff 2: inactive; Rin1 Abl conf: 8.1*; GFP quench: 1

Results for CCc1cc(=O)oc2c3c(cc(OCC(=O)NCc4ccccn4)c12)OC(C)(C)CC3 ?
GRK2 inh: 3; T cell HTS: 272; SKN-1 block: 11; Rce1 inh: inactive; Rin1 Abl inh: -6; Myeloid diff 2: inactive
